From publication PMC4532346 (Drug Design, Development and Therapy, 2015) come the findings set out here.

Where two headings read alike, the source gives them in different places. Some results are limits rather than exact numbers.

A short description of one series: Caco-2 permeability. It is filed as in vitro ADME, human. The settings on record: human. Summed up: (§1)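 Caco-2 cells grown in DMEM with 10% FBS, penicillin and streptomycin, seeded at 1×10^5 cells/cm2 on Transwell inserts and cultured 22 days at 37°C, 5% CO2. Preincubated 30 min in HBSS–HEPES. Only inserts with lucifer yellow ≤1% used, rechecked after the run. Test compound at 2 and 20 μM (1% DMSO final) added to donor, triplicate, A–B and B–A. Papp and efflux ratio calculated.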

The test system of another series is Caco-2 cell monolayer. The series is described as follows: Caco-2 permeability. It is filed as in vitro ADME, human. The settings on record: Papp(B-A)/Papp(A-B). The gist of the method:
as §1

The next series addresses CYP2C9 (Homo sapiens, UniProt P11712). Description: cytochrome P450 inhibition, CYP2C9. It is filed as in vitro ADME.
For a further series, the target named is CYP2D6 (Homo sapiens, UniProt P10635). The series is described as follows: cytochrome P450 inhibition, CYP2D6. It is filed as in vitro ADME.
Chain of CYP2D6 (P10635 whole entry): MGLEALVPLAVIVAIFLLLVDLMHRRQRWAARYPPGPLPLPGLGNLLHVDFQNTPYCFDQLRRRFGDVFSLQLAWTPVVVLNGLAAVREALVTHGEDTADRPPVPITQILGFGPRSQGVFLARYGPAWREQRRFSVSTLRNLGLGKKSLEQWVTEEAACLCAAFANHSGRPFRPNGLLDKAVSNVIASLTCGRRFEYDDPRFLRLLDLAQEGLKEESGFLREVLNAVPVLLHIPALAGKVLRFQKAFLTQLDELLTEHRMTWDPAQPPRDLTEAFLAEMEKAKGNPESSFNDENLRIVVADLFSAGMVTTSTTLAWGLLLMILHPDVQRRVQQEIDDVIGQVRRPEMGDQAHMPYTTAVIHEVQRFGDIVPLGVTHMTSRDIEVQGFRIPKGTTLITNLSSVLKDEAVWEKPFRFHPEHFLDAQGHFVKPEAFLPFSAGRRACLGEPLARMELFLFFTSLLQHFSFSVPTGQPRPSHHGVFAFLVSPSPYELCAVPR
A further series concerns the target CYP3A4 (Homo sapiens, UniProt P08684). The series is described as follows: cytochrome P450 inhibition, CYP3A4. It is filed as in vitro ADME.
The target of another series is CYP2C19 (Homo sapiens, UniProt P33261). Description: cytochrome P450 inhibition, CYP2C19. It is filed as in vitro ADME.
Chain of CYP2C19 (P33261 whole entry): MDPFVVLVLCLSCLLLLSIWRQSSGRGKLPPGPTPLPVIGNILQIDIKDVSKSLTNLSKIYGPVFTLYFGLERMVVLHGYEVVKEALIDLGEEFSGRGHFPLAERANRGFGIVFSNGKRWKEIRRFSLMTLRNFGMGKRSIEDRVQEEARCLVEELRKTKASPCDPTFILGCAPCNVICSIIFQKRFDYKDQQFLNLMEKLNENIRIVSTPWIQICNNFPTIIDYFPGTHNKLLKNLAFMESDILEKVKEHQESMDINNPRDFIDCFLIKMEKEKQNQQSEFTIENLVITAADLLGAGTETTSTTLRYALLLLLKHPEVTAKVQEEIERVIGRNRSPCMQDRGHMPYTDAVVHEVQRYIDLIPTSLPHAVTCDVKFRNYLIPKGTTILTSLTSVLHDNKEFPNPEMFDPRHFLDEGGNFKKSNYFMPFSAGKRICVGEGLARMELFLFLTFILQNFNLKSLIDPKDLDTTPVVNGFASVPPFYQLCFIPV
In the next series the target is T1, CYP1A2 (Homo sapiens, UniProt P05177).
T1 sequence (P05177 1-516): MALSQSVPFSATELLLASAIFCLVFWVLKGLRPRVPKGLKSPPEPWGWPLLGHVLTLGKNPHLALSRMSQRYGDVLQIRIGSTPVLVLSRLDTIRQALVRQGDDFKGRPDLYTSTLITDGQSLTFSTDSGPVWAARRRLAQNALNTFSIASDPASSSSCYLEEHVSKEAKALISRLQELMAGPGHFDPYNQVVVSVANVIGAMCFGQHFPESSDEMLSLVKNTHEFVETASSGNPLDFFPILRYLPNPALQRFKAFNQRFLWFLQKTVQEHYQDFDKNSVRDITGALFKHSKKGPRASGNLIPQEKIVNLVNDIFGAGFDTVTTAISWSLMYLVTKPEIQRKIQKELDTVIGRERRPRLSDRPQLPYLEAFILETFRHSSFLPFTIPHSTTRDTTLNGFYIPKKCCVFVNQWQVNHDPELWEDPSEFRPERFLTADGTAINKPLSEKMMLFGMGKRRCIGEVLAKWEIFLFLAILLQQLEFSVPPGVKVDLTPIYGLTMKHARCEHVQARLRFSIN
The series is described as follows: cytochrome P450 inhibition, CYP1A2. It is filed as in vitro ADME.

Chain of CYP3A4 (P08684 whole entry): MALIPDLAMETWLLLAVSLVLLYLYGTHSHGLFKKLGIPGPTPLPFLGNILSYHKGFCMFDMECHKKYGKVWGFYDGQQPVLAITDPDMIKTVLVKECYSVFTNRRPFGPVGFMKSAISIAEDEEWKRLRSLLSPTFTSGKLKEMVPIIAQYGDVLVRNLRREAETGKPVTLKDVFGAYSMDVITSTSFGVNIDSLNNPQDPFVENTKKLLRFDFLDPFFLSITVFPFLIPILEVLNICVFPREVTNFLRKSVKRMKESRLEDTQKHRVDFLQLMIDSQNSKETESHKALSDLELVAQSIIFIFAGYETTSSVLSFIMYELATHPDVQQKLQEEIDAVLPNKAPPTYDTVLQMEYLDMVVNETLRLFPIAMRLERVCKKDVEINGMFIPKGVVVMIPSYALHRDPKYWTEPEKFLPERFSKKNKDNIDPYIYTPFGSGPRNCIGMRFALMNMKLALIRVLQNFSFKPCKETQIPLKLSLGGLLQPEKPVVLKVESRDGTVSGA
Chain of CYP2C9 (P11712 whole entry): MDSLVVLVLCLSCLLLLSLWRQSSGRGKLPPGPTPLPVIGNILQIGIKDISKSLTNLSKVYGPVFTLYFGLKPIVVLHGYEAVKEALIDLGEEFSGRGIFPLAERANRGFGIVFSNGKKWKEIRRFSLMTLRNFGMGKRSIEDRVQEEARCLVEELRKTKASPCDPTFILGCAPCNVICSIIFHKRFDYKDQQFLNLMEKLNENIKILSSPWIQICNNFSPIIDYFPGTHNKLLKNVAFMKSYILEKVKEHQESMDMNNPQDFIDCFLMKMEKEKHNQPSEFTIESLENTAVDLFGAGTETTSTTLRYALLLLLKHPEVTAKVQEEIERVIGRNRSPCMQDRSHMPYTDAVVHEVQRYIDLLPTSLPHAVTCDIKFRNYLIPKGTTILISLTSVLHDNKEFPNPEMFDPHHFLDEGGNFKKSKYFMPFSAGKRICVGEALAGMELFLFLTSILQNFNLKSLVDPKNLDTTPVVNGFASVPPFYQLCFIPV

`COC(=O)c1ccc2c(c1)NC(=O)/C2=C(\Nc1ccc(N(C)C(=O)CN2CCN(C)CC2)cc1)c1ccccc1` [Nintedanib, nintedanib] displayed a Papp A→B at 120 min, 2 μM in the series “Caco-2 permeability” (Caco-2) of 0.05 ×10⁻⁶ cm/s. The compound also displayed a Papp A→B at 120 min, 20 μM in the series “Caco-2 permeability” (Caco-2) of 0.29 ×10⁻⁶ cm/s. The Papp B→A at 120 min, 2 μM in “Caco-2 permeability” (Caco-2) amounted to 14.4 ×10⁻⁶ cm/s. Further, the Papp B→A at 120 min, 20 μM in “Caco-2 permeability” (Caco-2) was 22.6 ×10⁻⁶ cm/s. Besides, in the series “Caco-2 permeability” (Caco-2, Efflux ratio, Caco-2, 2 μM, Papp(B-A)/Papp(A-B)), the efflux ratio at 120 min, 2 μM was about 319. In “Caco-2 permeability” (Caco-2, Efflux ratio, Caco-2, 20 μM, Papp(B-A)/Papp(A-B)), the efflux ratio at 120 min, 20 μM was about 78. The Efflux ratio in the series with Caco-2 cell monolayer (Caco-2, 2 μM) is on record as 319.81; in the series with Caco-2 cell monolayer (Caco-2, 20 μM), 78.24. In addition, the IC50 at CYP2C9 was 33 µM; against CYP2C9 (P450 inhibition IC50, 2C9, probe substrate diclofenac), at least 33 µM; against CYP2D6, 39.7 µM; on CYP2D6 (P450 inhibition IC50, 2D6, probe substrate dextromethorphan) it was at least 33 µM; against CYP3A4, 2.3 µM; on CYP3A4 (P450 inhibition IC50, 3A4 (Mid), probe substrate midazolam), over 80 µM. The IC50 is 51.3 µM at CYP2C19; at least 33 µM at CYP2C19 (P450 inhibition IC50, 2C19, probe substrate S-mephenytoin); 17.5 µM on CYP1A2. Moreover, the “P450 inhibition IC50, 3A4 (Mid)” value on CYP3A4 (probe substrate midazolam) is recorded as “did not show inhibition”.
